Source: ChEMBL document CHEMBL5620402, “Development of submicromolar 17β-HSD10 inhibitors and their in vitro and in vivo evaluation” (Eur J Med Chem, 2023)

Columns and labels:
HEK293 = assay: Cytotoxicity against human HEK293 cells assessed as change in ATP level at 1 uM measured after 48 hrs by CellTiter-Glo assay; type: toxicity, cell-based; conditions: hek293, 48 h
Method in brief: (§1)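 HEK293 or SH-SY5Y cells in DMEM with 10% FBS, 2 mM glutamine and NEAA were seeded at 7,500 cells per well and grown 24 h. They were then exposed to 1 or 10 μM compound (final 1% DMSO) for 48 h. ATP was read by CellTiter-Glo luminescence after CellTox Green, normalised to 1% DMSO and 100 μM valinomycin controls. At least two experiments in tetraplicate.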

[1] = target: T1, 3-hydroxyacyl-CoA dehydrogenase type-2 (Homo sapiens, UniProt Q99714); assay: Inhibition of recombinant 17beta-HSD10 (unknown origin) expressed in Escherichia coli BL21 (DE3) assessed as residual activity using acetoacetyl-CoA as substrate by SAAC method
T1 sequence (Q99714 whole entry): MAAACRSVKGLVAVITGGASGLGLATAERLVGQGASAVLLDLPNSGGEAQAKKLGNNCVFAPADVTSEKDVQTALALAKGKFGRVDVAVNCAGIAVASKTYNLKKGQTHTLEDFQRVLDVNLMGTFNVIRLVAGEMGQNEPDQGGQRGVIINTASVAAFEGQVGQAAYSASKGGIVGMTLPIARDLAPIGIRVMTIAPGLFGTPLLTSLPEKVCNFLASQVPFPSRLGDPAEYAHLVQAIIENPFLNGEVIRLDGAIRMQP
Method in brief: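 Recombinant 17β-HSD10 from E. coli BL21(DE3), 0.15 μg, was mixed with 320 μmol/L NADH in 10 mM Tris-HCl pH 7.4 buffer (150 mM NaCl, 1 mM DTT, 0.001% Tween 20, 0.01% BSA). It was preincubated 5 min at 37 °C with inhibitor, then 320 μmol/L acetoacetyl-CoA was added. A340 was followed for 5 min. IC50 came from non-linear regression of ≥3 independent runs in triplicate; Ki was calculated from IC50 per Cer et al.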

Sus scrofa [2] = organism: Sus scrofa; assay: Inhibition of pig brain mitochondrial Complex I assessed as rotenone-sensitive rate of the NADH oxidation by measuring activity by spectrophotometric ally method (reference value: 100 + /- 3.3%); set-up: scale not given: the % may be the effect or the level left; conditions: Mitochondria
Method in brief: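 Sonicated pig brain mitochondria (1 mg/mL protein) were held in 25 mM KH2PO4, 5 mM MgCl2 pH 7.2 with 2 mM KCN. They were incubated with 50 μM drug for 30 min at 30 °C. The reaction was started with coenzyme Q10 and NADH (100 μM each), and A340 was read for 5 min. The rotenone (10 μM)-insensitive background was subtracted. At least three measurements.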

SH-SY5Y [3] = assay: Cytotoxicity against human SH-SY5Y cells assessed as change in ATP level at 10 uM measured after 48 hrs by CellTiter-Glo assay; type: toxicity, cell-based; method in brief: as §1
[4] = Inhibition of complex I linked mitochondrial respiration in isolated pig brain mitochondria by O2k respirometry; set-up: species or system Sus scrofa
Method in brief: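 Respirometry (Oxygraph-2k) of purified pig brain cortex mitochondria in state 3. Substrates were malate + pyruvate + ADP (Complex I) or ADP + rotenone + succinate (Complex II). One chamber was titrated with compound (10–20 concentrations, final 1.25–500 μM) and the other with DMSO; rates were expressed relative to DMSO. IC50 came from four-parameter logistic fits.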

Sus scrofa [5] = organism: Sus scrofa; assay: Inhibition of pig brain mitochondrial Complex II and III assessed as antimycin A-sensitive rate of cytochrome c reduction upon addition of succinate by measuring activity by spectrophotometric ally method (reference value: 100 + /- 5.6%); set-up: scale not given: the % may be the effect or the level left; conditions: Mitochondria
[6] = Partition coefficient between Water and Octanol, logP of the compound by UHPLC-DAD-MS analysis; conditions: pH 7.4
[7] = Dissociation constant, pKa of compound using buffers of given pH (range from 3.0 to 11.5) by UV-VIS spectrophotometry; type: physicochemical
Method in brief: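 Compound (10 μL of 1 mg/mL) was put into 490 μL of buffers spanning pH 3.0–11.5 in 0.5-unit steps. UV spectra were scanned at 200–400 nm and 20 °C. pKa was fitted from the sigmoidal absorbance of the dissociated form versus pH.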

[8] = target: T2, Amine oxidase [flavin-containing] B (Sus scrofa, UniProt Q6PLK3); assay: Inhibition of pig brain mitochondrial MAO-B using [14C]PEA as substrate incubated for 60 mins by liquid scintillation counting analysis; type: mitochondria, Mitochondria
T2 sequence (Q6PLK3 whole entry): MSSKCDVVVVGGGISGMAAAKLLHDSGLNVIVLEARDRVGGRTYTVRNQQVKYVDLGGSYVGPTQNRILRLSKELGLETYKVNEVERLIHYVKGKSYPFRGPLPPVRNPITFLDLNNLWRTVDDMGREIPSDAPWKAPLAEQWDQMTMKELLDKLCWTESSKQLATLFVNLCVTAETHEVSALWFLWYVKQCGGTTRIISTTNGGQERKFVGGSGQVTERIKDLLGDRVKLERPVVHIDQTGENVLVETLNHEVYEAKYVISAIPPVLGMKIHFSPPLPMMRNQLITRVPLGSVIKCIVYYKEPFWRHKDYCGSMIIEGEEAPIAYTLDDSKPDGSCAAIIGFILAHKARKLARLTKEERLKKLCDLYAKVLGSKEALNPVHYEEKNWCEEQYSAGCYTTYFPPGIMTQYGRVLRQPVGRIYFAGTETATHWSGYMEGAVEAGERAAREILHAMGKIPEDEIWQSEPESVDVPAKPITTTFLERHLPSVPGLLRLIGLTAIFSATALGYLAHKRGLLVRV
Method in brief: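 Pig brain mitochondria were preincubated with drug at 5–7 concentrations (1–1000 μM) for 60 min at 37 °C. Radiolabelled substrate was then added: [3H]5-HT for MAO-A (20 min) or [14C]PEA for MAO-B (1 min). The aldehyde product was counted by liquid scintillation. IC50 came from four-parameter logistic fits; mean ± SE of ≥2 runs.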

[9] = Aqueous solubility, logS of the compound at pH 7.4 phosphate buffer by nephelometry assay; type: physicochemical
Method in brief: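 Nephelometry of compound suspensions in phosphate buffer pH 7.4. Stock was 160 μg/mL, sonicated and auto-diluted over 0–160 μg/mL, with higher stocks (640 μg/mL, 2.54 mg/mL) used if needed. Wells were shaken 30 s and laser-scanned. Solubility was derived by segmental linear regression.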

SH-SY5Y [10] = assay: Cytotoxicity against human SH-SY5Y cells assessed as change in ATP level at 1 uM measured after 48 hrs by CellTiter-Glo assay; type: toxicity, cell-based; method in brief: as §1

Row | IC50 [1] [nM] | Ki [1] [nM] | Activity (Sus scrofa [5]) [%] | logP [6] | pKa [7] | IC50 [8] | logS0 [9] | IC50 ([8]; read-out: IC50) [nM] | Compound | Activity (HEK293) | Activity (Sus scrofa [2]) [%] | Activity (SH-SY5Y [3]) | IC50 [4] [nM] | Activity (SH-SY5Y [10])
1 | 570 | 440 | 52.2 | 4.28 | 11.2 | Not Active | -4.48 |  | COc1ccc2nc(NC(=O)Nc3ccc(O)c(C(F)(F)F)c3)sc2c1 | Non-Toxic | 5.3 | Toxic | 28000 | 
2 | 840 | 650 | 99.7 | 3.32 | 9.35 |  | -4.78 | 84000 | NC(=O)c1ccc2nc(NC(=O)Nc3ccc(O)c(Cl)c3)sc2c1 | Non-Toxic | 25.2 | Non-Toxic | 88000 | Non-Toxic
3 | 340 | 250 | 97.4 | 3.66 | 9.83 |  | -4.55 | 120000 | CC(=O)Nc1ccc2nc(NC(=O)Nc3ccc(O)c(Cl)c3)sc2c1 | Non-Toxic | 24.3 | Non-Toxic | 36400 | Non-Toxic
4 | 310 | 230 |  | 1.19 | 9.75 |  | -4.36 | 81000 | O=C(Nc1ccc(O)c(Cl)c1)Nc1nc2ccc(C(=O)O)cc2s1 | Non-Toxic | 87.7 | Non-Toxic | 93000 | Non-Toxic
